In ChEMBL document CHEMBL1122905, “4-Deoxypyrido[1',2':1,2]imidazo[5,4-c]rifamycin SV derivatives. A new series of semisynthetic rifamycins with high antibacterial activity and low gastroenteric absorption” (1985):
Converted amounts (≈) assume the structure as drawn.

How the values were obtained:
[1] = system: Staphylococcus aureus; test: Antimicrobial activity derived as minimum inhibitory concentration are determined using brain-heart infusion medium against Staphylococcus aureus 209 P(FDA); type: functional
Procedure, shortened: (§1)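 Broth dilution in brain-heart infusion. Inoculum 10^6 cells/mL. MIC taken as the lowest antibiotic concentration preventing visible growth after 24 h at 35 °C.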

[2] = system: Salmonella paratyphi; test: Antimicrobial activity derived as minimum inhibitory concentration are determined using brain-heart infusion medium against Salmonella paratyphi B0248 K(Sclavo); type: functional, Salmonella enterica subsp. enterica serovar Paratyphi A; conditions: Salmonella enterica
Procedure, shortened: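 Broth dilution in brain-heart infusion. Inoculum 10^6 cells/mL. Incubated 24 h at 35 °C. MIC taken as the lowest antibiotic concentration that prevented visible growth.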

[3] = system: Escherichia coli; test: Antimicrobial activity derived as minimum inhibitory concentration are determined using brain-heart infusion medium against Escherichia coli ML/35.; type: functional; procedure, shortened: as §1
[4] = system: Pseudomonas aeruginosa; test: Antimicrobial activity derived as minimum inhibitory concentration are determined using brain-heart infusion medium against Pseudomonas aeruginosa ATCC 10145; type: functional; procedure, shortened: as §1
[5] = system: Klebsiella pneumoniae; test: Antimicrobial activity derived as minimum inhibitory concentration are determined using brain-heart infusion medium against Klebsiella Pneumoniae Ottaviani; type: functional; procedure, shortened: as §1
[6] = system: Staphylococcus aureus; test: Effective dose against infection of the mice due to Staphylococcus aureus administered perorally; type: functional; conditions: po
[7] = system: Staphylococcus aureus; test: Effective dose against Staphylococcus aureus in mice for peroral administration.; type: functional; conditions: po
[8] = system: Staphylococcus aureus; test: Effective dose against Staphylococcus aureus in mice for subcutaneous administration.; type: functional; conditions: sc

Row | Structure (SMILES) | MIC [1] [µg/mL] | MIC [2] [µg/mL] | MIC [3] [µg/mL] | MIC [4] [µg/mL] | MIC [5] [µg/mL] | ED50 [6] [mg/kg] | ED50 [7] [mg/kg] | ED50 [8] [mg/kg]
1 | COC1/C=C/OC2(C)Oc3c(C)c(O)c4c(O)c(c5c([n-]c6cc(C)cc[n+]65)c4c3C2=O)NC(=O)/C(C)=C\C=C\C(C)C(O)C(C)C(O)C(C)C(OC(C)=O)C1C (centres undefined) | < 0.005 | 6 (≈ 7.63 µM) | 6 (≈ 7.63 µM) | 15 (≈ 19.1 µM) | 25 (≈ 31.8 µM) | > 10 | – | –
2 | COC1/C=C/OC2(C)Oc3c(C)c(O)c4c(O)c(c(-[n+]5ccccc5)c(O)c4c3C2=O)NC(=O)/C(C)=C\C=C\C(C)C(O)C(C)C(O)C(C)C(OC(C)=O)C1C.[Br-] (centres undefined) | 0.005 | 50 | > 50 | 12 | > 50 | – | > 20 | –
3 | CO[C@H]1/C=C/O[C@@]2(C)Oc3c(C)c(O)c4c(O)c(c(/C=N/N5CCN(C)CC5)c(O)c4c3C2=O)NC(=O)/C(C)=C\C=C\[C@H](C)[C@H](O)[C@@H](C)[C@@H](O)[C@@H](C)[C@H](OC(C)=O)[C@@H]1C [RIFAMPIN] | < 0.005 | 12 (≈ 14.6 µM) | 6 (≈ 7.29 µM) | 12 (≈ 14.6 µM) | 25 (≈ 30.4 µM) | – | 0.14 | 0.14
4 | COC1/C=C/OC2(C)Oc3c(C)c(O)c4c(O)c(c5c([n-]c6cccc[n+]65)c4c3C2=O)NC(=O)/C(C)=C\C=C\C(C)C(O)C(C)C(O)C(C)C(OC(C)=O)C1C (centres undefined) | < 0.005 | 3 (≈ 3.89 µM) | 3 (≈ 3.89 µM) | 6 (≈ 7.77 µM) | 6 (≈ 7.77 µM) | – | 10.3 | 0.21
5 | COC1/C=C/OC2(C)Oc3c(C)c(O)c4c(O)c(c5c([n-]c6c7ccccc7cc[n+]65)c4c3C2=O)NC(=O)/C(C)=C\C=C\C(C)C(O)C(C)C(O)C(C)C(OC(C)=O)C1C (centres undefined) | < 0.005 | 3 (≈ 3.65 µM) | 12 (≈ 14.6 µM) | 0.7 (≈ 0.852 µM) | 12 (≈ 14.6 µM) | – | 2.22 | 0.81
6 | COC1/C=C/OC2(C)Oc3c(C)c(O)c4c(O)c(c(-[n+]5ccc(C(C)(C)C)cc5)c(O)c4c3C2=O)NC(=O)/C(C)=C\C=C\C(C)C(O)C(C)C(O)C(C)C(OC(C)=O)C1C.[Br-] (centres undefined) | 0.01 | > 50 | > 50 | > 50 | > 50 | – | – | –
7 | COC1/C=C/OC2(C)Oc3c(C)c(O)c4c(O)c(c5c([n-]c6c(C)ccc[n+]65)c4c3C2=O)NC(=O)/C(C)=C\C=C\C(C)C(O)C(C)C(O)C(C)C(OC(C)=O)C1C (centres undefined) | < 0.005 | 6 (≈ 7.63 µM) | 6 (≈ 7.63 µM) | 0.7 (≈ 0.891 µM) | 6 (≈ 7.63 µM) | – | > 10 | 0.47
8 | CC[N+](CC)(CC)c1c2c(O)c3c(O)c(C)c4c(c3c1O)C(=O)C(C)(O/C=C/C(OC)C(C)C(OC(C)=O)C(C)C(O)C(C)C(O)C(C)/C=C/C=C(/C)C(=O)N2)O4.[Br-] (centres undefined) | 0.005 | 25 | > 50 | 12 | 50 | – | > 20 | –
9 | COC1/C=C/OC2(C)Oc3c(C)c(O)c4c(O)c(c(-[n+]5cccc(C(N)=O)c5)c(O)c4c3C2=O)NC(=O)/C(C)=C\C=C\C(C)C(O)C(C)C(O)C(C)C(OC(C)=O)C1C.[Br-] (centres undefined) | 0.1 | > 50 | > 50 | > 50 | > 50 | – | > 20 | –
10 | COC1/C=C/OC2(C)Oc3c(C)c(O)c4c(O)c(c5c([n-]c6ccc(C)c[n+]65)c4c3C2=O)NC(=O)/C(C)=C\C=C\C(C)C(O)C(C)C(O)C(C)C(OC(C)=O)C1C (centres undefined) | < 0.005 | 6 (≈ 7.63 µM) | 6 (≈ 7.63 µM) | 3 (≈ 3.82 µM) | 12 (≈ 15.3 µM) | – | > 5 | > 2.5
11 | COC1/C=C/OC2(C)Oc3c(C)c(O)c4c(O)c(c5c([n-]c6ccc(OCc7ccccc7)c[n+]65)c4c3C2=O)NC(=O)/C(C)=C\C=C\C(C)C(O)C(C)C(O)C(C)C(OC(C)=O)C1C (centres undefined) | < 0.005 | > 50 | 50 (≈ 56.9 µM) | 50 (≈ 56.9 µM) | > 50 | – | – | –
12 | COC(=O)c1ccc[n+](-c2c3c(O)c4c(O)c(C)c5c(c4c2O)C(=O)C(C)(O/C=C/C(OC)C(C)C(OC(C)=O)C(C)C(O)C(C)C(O)C(C)/C=C/C=C(/C)C(=O)N3)O5)c1.[Br-] (centres undefined) | 0.07 | 25 | > 50 | > 50 | > 50 | – | – | –
